Consider 47 molecules from ChEMBL document CHEMBL1126247, “Iodoaminopotentidine and related compounds: a new class of ligands with high affinity and selectivity for the histamine H2 receptor” (J Med Chem, 1992).

The pKB is the KB on a negative log10 scale, so that one unit is a factor of ten. Low readings indicate a high KB, high ones a low KB. By Ki is commonly meant a measure of affinity in units of concentration, obtained from inhibition or displacement. Read a high Ki as weaker binding.

Test [1] in a line: Inhibition of the positive chronotropic response (H2-antagonism) of guinea pig right atrium relative to cimetidine. In kind it is functional, Cavia porcellus, Cardiac atrium.
In test [2] the target is Histamine H2 receptor (Cavia porcellus) (UniProt P47747). Briefly: Histamine H2 receptor antagonistic activity at a concentration of 0.3 uM on the isolated guinea pig right atrium. In kind it is functional, tissue-based. Conditions: Cardiac atrium.
Sequence of Histamine H2 receptor (Cavia porcellus) (P47747 whole entry): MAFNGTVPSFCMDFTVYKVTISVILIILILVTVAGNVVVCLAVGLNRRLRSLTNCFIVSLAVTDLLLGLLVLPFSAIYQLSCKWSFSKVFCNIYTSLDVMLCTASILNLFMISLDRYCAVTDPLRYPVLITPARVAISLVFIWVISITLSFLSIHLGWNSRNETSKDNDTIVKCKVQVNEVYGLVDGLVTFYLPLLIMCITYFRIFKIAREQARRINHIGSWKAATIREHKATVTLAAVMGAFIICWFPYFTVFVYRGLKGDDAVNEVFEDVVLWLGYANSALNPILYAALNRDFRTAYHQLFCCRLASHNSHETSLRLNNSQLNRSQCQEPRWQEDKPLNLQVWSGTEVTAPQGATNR
The target is the same in test [3]. Briefly: Histamine H2 receptor antagonism at a concentration of 1 umolar on the isolated guinea pig right atrium. In kind it is functional, tissue-based. Conditions: Cardiac atrium.
For test [4] the target is unchanged. Briefly: Inhibition of the positive chronotropic response (histamine H2 receptor antagonism) of guinea pig right atrium relative to cimetidine. Conditions: Cardiac atrium. It is filed as functional, tissue-based.
Test [5] has the same target. Briefly: Histamine H2 receptor antagonistic activity at a concentration of 0.3 and 1 uM on the isolated guinea pig right atrium. It is filed as functional, tissue-based. Conditions: Cardiac atrium.
In test [6] the target is T1, Histamine H2 receptor (Cavia porcellus, UniProt P47747). In words: Inhibition of [125I]APT binding to histamine H2 receptor in guinea pig cerebral membranes. In kind it is cell membranes. A digest of the protocol:
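Striatal membranes from male Hartley guinea pigs (200-300 g) in 50 mM sodium/potassium phosphate, pH 7.5, with 0.1% gelatin. Membranes incubated with 125I-APT 120 min at 25 °C, in triplicate. Stopped with cold buffer containing 0.1% BSA, then filtered on polyethylenimine-treated glass-fiber filters and γ-counted. […] Azido compounds handled under dim light.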

Test [7] concerns the target T1, Histamine H2 receptor. Briefly: Histamine H2 receptor antagonistic activity on the isolated guinea pig right atrium. To be noted: read-out: pA2 (converted).
Test [8] addresses Histamine H2 receptor (Cavia porcellus) (UniProt P47747). In words: Histamine H2 receptor antagonistic activity at a concentration of 0.3 and 0.1 uM on the isolated guinea pig right atrium. In kind it is functional, tissue-based. Conditions: Cardiac atrium.
The target in test [9] is Muscarinic acetylcholine receptor M3 (Cavia porcellus) (UniProt Q8VH26).
Sequence of Muscarinic acetylcholine receptor M3 (Cavia porcellus) (Q8VH26 1-587): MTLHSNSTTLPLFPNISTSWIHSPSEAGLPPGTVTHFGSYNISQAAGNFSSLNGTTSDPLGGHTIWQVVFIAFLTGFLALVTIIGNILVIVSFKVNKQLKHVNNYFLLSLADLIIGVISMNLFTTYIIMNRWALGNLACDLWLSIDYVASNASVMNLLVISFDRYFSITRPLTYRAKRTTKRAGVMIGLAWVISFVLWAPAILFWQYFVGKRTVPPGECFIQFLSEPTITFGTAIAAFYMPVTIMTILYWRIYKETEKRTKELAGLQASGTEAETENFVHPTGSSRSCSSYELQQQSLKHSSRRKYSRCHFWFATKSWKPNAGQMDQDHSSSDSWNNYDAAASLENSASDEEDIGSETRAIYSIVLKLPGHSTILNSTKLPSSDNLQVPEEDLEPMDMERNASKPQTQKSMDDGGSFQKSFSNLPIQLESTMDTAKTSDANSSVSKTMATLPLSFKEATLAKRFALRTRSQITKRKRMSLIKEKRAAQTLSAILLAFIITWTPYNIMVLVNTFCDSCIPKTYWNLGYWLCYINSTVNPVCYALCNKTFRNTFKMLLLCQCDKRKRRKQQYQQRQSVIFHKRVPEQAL
Test [10] deals with Histamine H2 receptor (Cavia porcellus) (UniProt P47747). Briefly: Potency to inhibit the positive chronotropic response (H2-antagonism) of guinea pig right atrium relative to cimetidine. It is filed as functional, tissue-based. Conditions: Cardiac atrium.
Test [11] addresses T1, Histamine H2 receptor. Briefly: Inhibition of [125I]APT binding to H2 receptors in guinea pig cerebral membranes. In kind it is cell membranes. The essentials: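 Striatal membranes from male Hartley guinea pigs (200-300 g) in 50 mM sodium/potassium phosphate, pH 7.5, with 0.1% gelatin. Stopped with cold buffer containing 0.1% BSA, then filtered on polyethylenimine-treated glass-fiber filters and γ-counted. Azido compounds handled under dim light.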

Test [12] has as its target Histamine H1 receptor (Cavia porcellus) (UniProt P31389).
The target in the next test is Histamine H1 receptor (Cavia porcellus, UniProt P31389). In words: Histamine H1 receptor antagonistic activity on the isolated guinea pig ileum determined by Schild plot. In kind it is functional, tissue-based. Conditions: read-out: pA2 (converted). A digest of the protocol: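 Whole proximal guinea pig ileum segments in Tyrode's solution gassed with 95% O2/5% CO2, isotonic recording at 10 mN load. Cumulative histamine (0.01-3 μM) curves. Antagonist applied 10 min before the curve. pK_B from concentration ratio, or pA2 by Schild plot.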
Sequence of Histamine H1 receptor (P31389 whole entry): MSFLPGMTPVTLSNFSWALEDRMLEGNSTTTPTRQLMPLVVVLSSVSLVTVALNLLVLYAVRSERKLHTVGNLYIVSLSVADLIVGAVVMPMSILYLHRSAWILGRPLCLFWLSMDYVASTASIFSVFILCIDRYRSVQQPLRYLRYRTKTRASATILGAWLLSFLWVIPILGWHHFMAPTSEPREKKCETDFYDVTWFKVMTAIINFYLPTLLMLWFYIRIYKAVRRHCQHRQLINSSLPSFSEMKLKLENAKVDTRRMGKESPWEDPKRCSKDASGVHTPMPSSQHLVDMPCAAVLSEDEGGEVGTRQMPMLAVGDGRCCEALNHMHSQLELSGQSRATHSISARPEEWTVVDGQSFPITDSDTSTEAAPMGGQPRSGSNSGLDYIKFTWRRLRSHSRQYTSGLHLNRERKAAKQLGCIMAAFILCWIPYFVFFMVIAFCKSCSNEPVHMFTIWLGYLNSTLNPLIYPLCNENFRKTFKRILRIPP

T1 sequence (P47747 whole entry): as the sequence (P47747 whole entry) above
Sequence of Histamine H1 receptor (Cavia porcellus) (P31389 whole entry): as the sequence (P31389 whole entry) above

As for `N#CN/C(=N\CCCNC(=O)c1ccccc1)NCCCOc1cccc(CN2CCCCC2)c1`, in test [1], the Relative potency amounted to 550%. In test [2], this molecule registered a pKB of 7.14.

`N#CN/C(=N\CCCCNC(=O)c1ccc(N)cc1)NCCCOc1cccc(CN2CCCCC2)c1` yielded a Relative potency in test [1] of 81%. Also, the pKB in test [3] worked out at 6.31.

Consider `C/N=C(/NC#N)NCCSCc1csc(NC(=N)N)n1`, for which the pKB in test [3] stood at 7.8.

With `N#CN/C(=N\CCCNc1ccc(N=[N+]=[N-])cc1[N+](=O)[O-])NCCCOc1cccc(CN2CCCCC2)c1`, the Relative potency in [4] was determined as 245%. Further, in [2], the pKB stood at 6.79.

`N#CN/C(=N\CCNc1ccc(N=[N+]=[N-])cc1[N+](=O)[O-])NCCCOc1cccc(CN2CCCCC2)c1` showed a Relative potency in test [4] of 977%. Also, in [3], the negative logarithm of the KB (pKB) turned out to be 7.39.

Molecule `N#CN/C(=N\CCCNC(=O)c1ccc(N=[N+]=[N-])cc1)NCCCCOc1cccc(CN2CCCCC2)c1` registered a Relative potency in [4] of 170%. In test [2], this molecule had a pKB of 6.63.

The molecule `N#CN/C(=N\CCCNC(=O)CCc1ccccc1)NCCCOc1cccc(CN2CCCCC2)c1` gave a Relative potency in test [1] of 47%. Further, the pKB in test [3] came out at 6.07.

On to `N#CN/C(=N\CCNC(=O)c1cc(I)c(N)c(I)c1)NCCCCOc1cccc(CN2CCCCC2)c1`, for which the pKB in [5] came to 7.86. Moreover, the Relative potency in [4] stood at 2880%.

`N#CN=C(NCCCOc1cccc(CN2CCCCC2)c1)NCCNC(=O)c1ccc(N)c(I)c1` had a Ki at Histamine H2 receptor [6] of 0.708 nM. Also, the Kb on Histamine H2 receptor [7] was 27.5 nM.

Consider `N#CN/C(=N\CCCOc1cccc(CN2CCCCC2)c1)NCC(O)CNc1ccccc1[N+](=O)[O-]` (stereo not given), for which the pKB in [8] is 7.34. The Relative potency in [4] is 871%.

For `CC(C)(C)OC(=O)Nc1ccc(C(=O)NCC/N=C(\NC#N)NCCCOc2cccc(CN3CCCCC3)c2)cc1`, in test [5], the negative-log KB (pKB) amounted to 6.87. In addition, the Relative potency in [1] amounted to 295%.

`N#CN/C(=N\CCNS(=O)(=O)c1ccccc1)NCCCOc1cccc(CN2CCCCC2)c1` showed a pKB in [5] of 6.67. Further, the Relative potency in test [1] amounted to 186%.

For `N#CN/C(=N\CCNC(=O)c1ccc(N)c(I)c1)NCCCCOc1cccc(CN2CCCCC2)c1`, in test [4], the Relative potency is 891%. The pKB in [2] is 7.35.

In test [4], `N#CN/C(=N\CCCNc1ccccc1[N+](=O)[O-])NCCCCOc1cccc(CN2CCCCC2)c1` had a Relative potency of 2820%. Besides, the negative-log KB (pKB) in test [3] turned out to be 7.85.

`N#CN/C(=N\CCCNc1ccccc1[N+](=O)[O-])NCCCOc1cccc(CN2CCCCC2)c1` had a negative-log KB (pKB) in test [8] of 7.52. Also, in test [4], the Relative potency was determined as 1320%.

Turning to `N#CN/C(=N\CCCCCNC(=O)c1ccccc1)NCCCOc1cccc(CN2CCCCC2)c1`, the Relative potency in test [1] turned out to be 151%. Besides, in test [3], the pKB amounted to 6.58.

`N#CN/C(=N\CCNc1ccc(N=[N+]=[N-])cc1[N+](=O)[O-])NCCCCOc1cccc(CN2CCCCC2)c1` registered a Relative potency in test [4] of 1180%. The molecule further had a pKB in test [2] of 7.47.

As to `N#CN/C(=N\CCNC(=O)c1ccccc1)NCCCCOc1cccc(CN2CCCCC2)c1`, the Relative potency in [1] amounted to 1862%. For the same molecule, the pKB in test [3] amounted to 7.67.

For the molecule `N#CN/C(=N\CCCNc1ccc(N=[N+]=[N-])cc1[N+](=O)[O-])NCCCCOc1cccc(CN2CCCCC2)c1`, the Relative potency in [4] is 145%. The molecule also showed a pKB in test [3] of 6.56.

Regarding `N#CN/C(=N\CCNC(=O)CCc1ccccc1)NCCCOc1cccc(CN2CCCCC2)c1`, the Relative potency in test [1] is 74%. The same molecule came in with a pKB in test [3] of 6.27.

The molecule `CNC(=C[N+](=O)[O-])NCCSCc1ccc(CN(C)C)o1` [RANITIDINE] showed a Ki at Histamine H2 receptor [6] of 53.7 nM. This molecule gave a Relative potency in test [4] of 631%. Further, the pKB in [3] amounted to 7.2.

Regarding `N#CN=C(NCCCOc1cccc(CN2CCCCC2)c1)NCCNC(=O)c1ccc(N=[N+]=[N-])c(I)c1`, the Kb on Histamine H2 receptor [7] was 155 nM.

In test [3], `CN/C(=N\CCSCc1nc[nH]c1C)NC#N` registered a pKB of 6.4.

In test [1], `Nc1ccc(C(=O)NCCCOc2cccc(CN3CCCCC3)c2)cc1` came in with a Relative potency of 263%. Moreover, in test [3], the pKB turned out to be 6.82.

Molecule `N#CN/C(=N\CCCOc1cccc(CN2CCCCC2)c1)NCC(O)CNC(=O)c1ccccc1` (stereo not given) had a pKB in test [5] of 7.31. The molecule further came in with a Relative potency in [1] of 813%.

In test [1], `N#CN/C(=N\CCNC(=O)c1ccc(N)cc1)NCCCCOc1cccc(CN2CCCCC2)c1` returned a Relative potency of 589%. The molecule also came in with a pKB in [2] of 7.17.

In test [1], `N#CN/C(=N\CCOC(=O)c1ccccc1)NCCCOc1cccc(CN2CCCCC2)c1` registered a Relative potency of 1738%. In test [3], this molecule came in with a pKB of 7.64.

As for `Nc1ccc(C(=O)NCCNC(=O)NCCCOc2cccc(CN3CCCCC3)c2)cc1`, the Relative potency in test [1] came to 676%. Moreover, in test [3], the pKB worked out at 7.23.

Molecule `N#CN/C(=N\CCCCNC(=O)c1ccccc1)NCCCOc1cccc(CN2CCCCC2)c1` returned a Relative potency in test [1] of 257%. In [3], this molecule gave a pKB of 6.81.

Molecule `O=C(NCCCOc1cccc(CN2CCCCC2)c1)NCCNC(=O)c1ccccc1` yielded a Relative potency in test [1] of 50%. Further, the pKB in test [3] worked out at 6.1.

In [1], `Cc1ccc(S(=O)(=O)NCC/N=C(\NC#N)NCCCCOc2cccc(CN3CCCCC3)c2)cc1` displayed a Relative potency of 776%. In test [3], this molecule displayed a pKB of 7.29.

The molecule `N#CN/C(=N\CCNC(=O)CCCc1ccccc1)NCCCOc1cccc(CN2CCCCC2)c1` yielded a Relative potency in test [1] of 112%. In [3], this molecule came in with a pKB of 6.45.

For `N#CN/C(=N\CCNC(=O)Cc1ccccc1)NCCCOc1cccc(CN2CCCCC2)c1`, the Relative potency in test [1] amounted to 339%. Moreover, the pKB in [3] amounted to 6.93.

The molecule `N#CN/C(=N\CCNC(=O)c1ccc(N=[N+]=[N-])cc1)NCCCOc1cccc(CN2CCCCC2)c1` gave a Relative potency in test [4] of 3160%. This molecule also yielded a pKB in test [3] of 7.9.

Turning to `N#CN/C(=N\CCNC(=O)c1cccc(I)c1)NCCCCOc1cccc(CN2CCCCC2)c1`, the pKB in [9] came to 5.59; in [12], 6.15; in [3], 6.56. For the same molecule, the Relative potency in test [10] stood at 145%. Moreover, the Ki on Histamine H2 receptor [11] is 5.25 nM.

In test [1], `N#CN/C(=N\CCNC(=O)c1ccccc1)NCCCOc1cccc(CN2CCCCC2)c1` gave a Relative potency of 2630%. This molecule registered a pKB in test [2] of 7.82.

For the molecule `N#CN/C(=N\CCNC(=O)c1cccc(N)c1)NCCCOc1cccc(CN2CCCCC2)c1`, in test [5], the pKB is 7.29. The molecule also came in with a Relative potency in test [1] of 776%.

On to `N#CN=C(NCCCOc1cccc(CN2CCCCC2)c1)NCCNC(=O)c1cccc(I)c1`, for which, on Histamine H1 receptor, the Kb was 2240 nM. For the same molecule, the affinity on Histamine H2 receptor [11], expressed as Ki, was 2.63 nM.

For `N#CN/C(=N\CCNC(=O)c1ccccc1[N+](=O)[O-])NCCCCOc1cccc(CN2CCCCC2)c1`, in [1], the Relative potency is on record as 1318%. In [3], this molecule displayed a pKB of 7.52.

As for `N#CN/C(=N\CCNC(=O)c1ccc(N=[N+]=[N-])cc1)NCCCCOc1cccc(CN2CCCCC2)c1`, in test [4], the Relative potency amounted to 1380%. The same molecule registered a pKB in test [2] of 7.54.

The molecule `N#CN/C(=N\CCCNC(=O)c1ccc(N=[N+]=[N-])cc1)NCCCOc1cccc(CN2CCCCC2)c1` showed a Relative potency in test [4] of 91%. This molecule also gave a pKB in test [3] of 6.36.

Regarding `N#CN/C(=N\CCCCCCNC(=O)c1ccccc1)NCCCOc1cccc(CN2CCCCC2)c1`, in [1], the Relative potency is recorded as 158%. The same molecule gave a pKB in test [3] of 6.6.

With `N#CN/C(=N\CCNS(=O)(=O)c1ccccc1)NCCCCOc1cccc(CN2CCCCC2)c1`, in [1], the Relative potency is 759%. In [3], this molecule gave a pKB of 7.28.

`N#CN/C(=N\CCNC(=O)c1ccncc1)NCCCOc1cccc(CN2CCCCC2)c1` gave a Relative potency in [1] of 309%. This molecule also displayed a pKB in test [3] of 6.89.

Regarding `CC(C)(C)OC(=O)Nc1ccc(CC(=O)NCC/N=C(\NC#N)NCCCCOc2cccc(CN3CCCCC3)c2)cc1`, the Relative potency in [1] was found to be 44%. In test [3], this molecule had a pKB of 6.04.

`Cc1ccc(S(=O)(=O)NCC/N=C(\NC#N)NCCCOc2cccc(CN3CCCCC3)c2)cc1` registered a Relative potency in test [1] of 54%. Besides, the pKB in [3] worked out at 6.13.

The molecule `N#CN/C(=N\CCCNC(=O)c1ccccc1)NCCCCOc1cccc(CN2CCCCC2)c1` had a Relative potency in test [1] of 158%. In test [3], this molecule came in with a pKB of 6.6.
